The target in assay [1] is Beta-lactamase (Pseudomonas aeruginosa (strain ATCC 15692 / PAO1 / 1C / PRS 101 / LMG12228)) (UniProt P24735). The experiment in a line: Inhibition of ampD, ampDh2 and ampDh3 deficient Pseudomonas aeruginosa PAO1 AmpC assessed as nitrocefin hydrolyzed per mg of protein at 120 uM by UV spectrophotometry. The method, boiled down:
(§1)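 Cells cultured with or without 120 μM CCCP; crude extracts made by sonication; β-lactamase measured by UV spectrophotometry with 100 μM nitrocefin substrate at 30°C; specific activity as nmol nitrocefin hydrolyzed per min per mg protein (BCA, BSA standard); triplicate, averaged.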

The target is the same in assay [2]. Nature of the assay: Inhibition of ampD, ampDh2, ampDh3 and ampG deficient Pseudomonas aeruginosa PAO1 AmpC assessed as nitrocefin hydrolyzed per mg of protein at 120 uM by UV spectrophotometry. The procedure, abridged:
as §1

Assay [3] has the same target. The experiment in a line: Inhibition of ampD, ampDh2, ampDh3 and ampG deficient Pseudomonas aeruginosa PAO1 AmpC harboring pZY0901 conferring resistance to gentamycin assessed as nitrocefin hydrolyzed per mg of protein at 120 uM by UV spectrophotometry. The method, boiled down:
as §1

Results on one molecule are retold here after ChEMBL document CHEMBL1687785, “ampG gene of Pseudomonas aeruginosa and its role in β-lactamase expression” (2010).

Beta-lactamase (Pseudomonas aeruginosa (strain ATCC 15692 / PAO1 / 1C / PRS 101 / LMG12228)), sequence (P24735 27-397 limits assumed): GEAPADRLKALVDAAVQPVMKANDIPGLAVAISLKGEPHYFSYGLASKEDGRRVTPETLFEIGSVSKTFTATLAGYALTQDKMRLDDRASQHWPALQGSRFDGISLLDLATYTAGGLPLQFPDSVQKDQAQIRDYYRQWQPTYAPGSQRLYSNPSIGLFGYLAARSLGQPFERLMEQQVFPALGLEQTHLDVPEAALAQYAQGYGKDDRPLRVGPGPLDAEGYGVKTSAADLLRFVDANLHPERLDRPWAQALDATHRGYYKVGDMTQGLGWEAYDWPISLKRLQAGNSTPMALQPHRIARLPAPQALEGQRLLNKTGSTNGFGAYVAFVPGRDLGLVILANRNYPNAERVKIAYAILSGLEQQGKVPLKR

Consider `N#CC(C#N)=NNc1cccc(Cl)c1`, for which the values for the Activity in assay [1], in assay [2] and in assay [3] were 1220 nmol/min, 3 nmol/min and 2800 nmol/min, respectively.
